Screening data as filed in PubChem BioAssay.
The entries come from a sample that favours hits as a whole.
T cruzi repl = blocks replication of Trypanosoma cruzi | AID 1885 | T. cruzi beta-gal in NIH3T3, luminescence, 90 h | inhibition, % (test concentration not listed) | 300,000 compounds, 1.4% hits;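 active = mean inhibition across valid replicates above about 55%, limit read from the data; inconclusive = mean below that limit but half or more replicates reach it; inactive = mean below it, under half of replicates reach it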;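 also: signal also drops with host cell toxicity which is not excluded here; 0% = plate median of DMSO wells and 100% = zero luminescence signal; higher percent means less beta-gal luminescence so fewer parasites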
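System: Mouse NIH/3T3 fibroblasts infected with β-gal-expressing T. cruzi Tulahuen C4 | Quantity: NIH/3T3 cells, 5,000 per well | Reagent: 5000 reporter trypomastigotes per well | Dosing: Compound pinned at 50 nL/well, DMSO | Schedule: 3 h host attachment, then at least 90 h co-culture | Detection: GalScreen luminescence, 60 min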
MPTP inh = blocks calcium-induced mitochondrial swelling | AID 602449 | 360,000 compounds, 1.4% hits | isolated mouse mitochondria, Ca2+ swelling absorbance, 30 min | inhibition, % at 10 µM;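 active = inhibition of 50% or more, scaled per plate between neutral and stimulator controls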;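 also: 0% = DMSO wells given calcium and 100% = 1 mM EGTA wells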
L major viab = reduces viability of Leishmania major promastigotes. resazurin fluorescence viability. inhibition, % at 10 µM. 200,000 compounds, 9% hits. AID 1063; in the data active = inhibition above about 50%;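 also: promastigotes grown with compound for 44 hours at 28 °C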
Hep lipid drop = hepatic lipid droplet formation modulation; inhibition, % at 6.5 µM; AML12 mouse hepatocytes, oleate lipid droplets, BODIPY imaging; AID 1656; 240,000 compounds, 0.4% hits;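 active = lipid droplet intensity inhibited by at least 50%, with more than 500 cells counted; inconclusive = wells with under 300 cells, treated as cytotoxic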
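Test system: AML12 hepatocytes (mouse); reagent: oleate loading, 100 µM; dosing: one dose, 6.5 µM compound; incubation: overnight exposure; signal: fluorescence imaging, 20x objective, two fields per well; read-out basis: % inhibition of corrected integrated BODIPY droplet signal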
Redox H2O2 prof = compounds producing H2O2 with reducing agent – biochemical, NIH compound library profiling, artefact control for MLSCN library redox annotation, primary screen; DTT-dependent redox cycling H2O2, phenol red/HRP absorbance; 100% = 100 µM peroxide control, 0% = buffer; activation, % at 10 µM; 200,000 compounds, 0.03% hits;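 active = activation of at least 50% relative to the plate's high and low controls in the primary single-dose screen; inactive = activation below 50%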;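 also: compound incubated with DTT at 0.8 mM final as the reducing agent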
MPTP counter = mitochondrial membrane potential, counter-screen; shares compounds with MPTP inh; isolated mitochondria, Rhodamine 123 fluorescence; inhibition, % at 10 µM; 5,000 compounds, 78% hits; AID 624504; in the data active = inhibition above about 22%;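 also: 0% = DMSO vehicle and 100% = positive control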
MPTP swell DR = dose response confirmation of mitochondrial permeability transition pore inhibitors; shares compounds with MPTP inh; AID 651561; IC50, µM; 780 compounds, 58% hits; isolated mitochondria swelling, absorbance; in the data active = IC50 below about 20 µM
MPTP cs DR = active in counter-screen for permeability transition pore inhibitors; shares compounds with MPTP inh; isolated mitochondria counterscreen, fluorescence read-out; IC50, µM; 780 compounds, 49% hits; AID 651564; in the data active = IC50 below about 80 µM
* hit, by the source's call; i = inactive; u = inconclusive; x = no result given.

SMILES | T cruzi repl | MPTP inh | L major viab | Hep lipid drop | Redox H2O2 prof | MPTP counter | others
O=C(Nc1ccc([N+](=O)[O-])cc1)N1CCCCCC1 | -2 | 62* | x | -3 | x | 96*
O=C(CN1CCCc2ccccc21)N/N=C/c1c(O)ccc2ccccc12 | 15 | 95* | 99* | -1 | 0 | 89*
COc1cc(NC(=O)CSc2ncnc3c2cnn3Cc2ccccc2)cc(OC)c1 | -20 | 54* | 1 | -10 | 0 | 28*
O=[N+]([O-])c1ccc(-c2c(O)c3ccccc3c3nc4ccccc4nc23)cc1 | -21 | 74* | 2 | -14 | -1 | 37*
CC(=O)c1ccc(NC(=O)C(=O)c2cn(CC(=O)N3CCCCC3)c3ccccc23)cc1 | 10 | 1 | -1 | 14 | 4 | x
CN(C)c1ccc(C=C(C#N)C(=O)c2ccccc2)cc1Br | x | -2 | x | x | x | x
Cc1cc(NC(=O)CSc2nnc(-c3ccncc3)n2-c2ccc(F)cc2)no1 | -17 | 0 | 10 | 23 | 0 | x
Brc1ccc(-c2cn3nc4c(nc3n2)CCCC4)cc1 | 7 | 0 | 42 | -9 | 1 | x
Cc1cc(/C=C2/C(=N)N3C(=NC2=O)SN=C3S(C)(=O)=O)c(C)n1-c1ccc(F)cc1 | 3 | 20 | -2 | -4 | 0 | x
CCN(CC)CCOC(=O)c1ccc(NC(=O)CCCN2C(=O)S/C(=C/c3ccc(OC)cc3)C2=S)cc1 | u | 61* | x | -28 | x | -2
COc1ccc(CCNC(=O)c2cc(-c3ccc(Cl)c(Cl)c3)oc2C)cc1 | -6 | 91* | 2 | -20 | 1 | 91*
CC1(C(=O)Nc2ccc3c(c2)OCO3)CCN1C(=O)C1CCCCC1 (stereo not drawn) | x | 0 | x | x | x | x
Cc1c(C)n2c(SCC(=O)N3CCCCCC3)nnc2[nH]c1=O | -3 | -1 | x | x | x | x
O=C(NCc1nc(-c2ccc(C(F)(F)F)cc2)no1)Nc1ccc(F)cc1F | 10 | 54* | x | -3 | x | 69*
COC(=O)/C(=C1/Oc2ccc(C)cc2S1)C(F)(F)F | -30 | 0 | -4 | 18 | 0 | x
S=C(NCC1CCCCC1)Nc1ccc(Oc2ccccc2)cc1 | 55* | 86* | 90* | -2 | x | 86*
CC1=NN(c2nc(-c3ccc(Cl)cc3)cs2)C(=O)C1 | -11 | 60* | 35 | x | -6 | 17 | MPTP swell DR=13*;MPTP cs DR=<2.5*
Nn1c(SCC(=O)N2CCc3ccccc3C2)nnc1-c1cccs1 | 12 | -3 | 1 | x | 2 | x
CN(C)S(=O)(=O)c1ccc(SCC(=O)Nc2cccc(S(=O)(=O)N3CCCC3)c2)nc1 | x | 1 | x | x | x | x
CC(=O)N1CCN=C1SCc1cccc(F)c1 | -6 | -1 | x | 10 | x | x
O=C(O)Cc1csc2ccccc12 | -4 | -2 | -7 | 7 | -2 | x
COC(=O)c1ccccc1NC(=O)NC1CCN(Cc2ccccc2)CC1 | -14 | -1 | -2 | -1 | 2 | x
COc1ccc(/C=C/C(=O)OCc2cc(=O)n3c(n2)sc2ccccc23)cc1 | -10 | -13 | -4 | -57 | 1 | x
Oc1ccc(Cl)cc1Sc1cc(Cl)ccc1O | x | 70* | x | x | x | 68*
CN1CCC[C@H]1c1cccnc1 | 4 | -1 | x | x | x | x
SMILES | T cruzi repl | MPTP inh | L major viab | Hep lipid drop | Redox H2O2 prof | MPTP counter | others
Cc1[nH]c2ccccc2c1C(=O)CN1CCN(C2CCCCC2)CC1 | x | x | -4 | 6 | 0 | x
Cc1cccc(OCCCCc2c(C)n[nH]c2C)c1C | -5 | 54* | 9 | -13 | 0 | 83*
CCCCCCc1cc2cc(S(=O)(=O)c3ccc(C)cc3)c(=O)oc2cc1O | -16 | 99* | -7 | -32 | 1 | 78*
CC(C)(C)c1ccc(NC(=O)COc2ccc(-n3ccnc3)cc2)cc1 | 59* | 107* | 67* | -5 | 0 | 94*
O=C(NCCN1CCN(c2ccc([N+](=O)[O-])cc2)CC1)NCc1ccccc1 | 53 | 65* | x | -9 | x | 76*
COc1ccc2c(c1)CC(N1CCN(C)CC1)c1cc(OC)ccc1S2 (stereo not drawn) | 26 | -6 | x | x | x | x
C/C(=N\NC(=O)c1ccc(NS(=O)(=O)c2cccs2)cc1)c1ccc(O)cc1O | -7 | 3 | x | -3 | x | x
Cc1ccc(C2CC2C(=O)NNC(=S)Nc2cccc(Cl)c2)cc1 (stereo not drawn) | 5 | 61* | -4 | -4 | 1 | 70*
O=S(=O)(c1ccc(NC(=S)NN=Cc2ccccc2O)cc1)N1CCCCC1 | x | 99* | x | x | x | 81*
Cn1nc(C(F)(F)F)c(-c2ccc(Br)cc2)c1NC(=O)Nc1ccc(F)cc1F | 47 | 76* | x | 13 | x | 84*
CCN(Cc1ccncc1)C(=O)CSc1ccc2ccccc2c1 | 16 | 1 | 2 | -7 | -2 | x
CCCn1c(N2CCC(Cc3ccccc3)CC2)nc2c1c(=O)[nH]c(=O)n2C | 18 | 0 | 20 | x | 0 | x
Cc1ccc(OCc2cc(C(=O)N3CCC(Oc4cccnc4)CC3)no2)cc1C | 5 | 91* | x | -4 | x | 89*
O=C(Nc1ccc(C(F)(F)F)cc1)C1CCN(S(=O)(=O)c2ccc(N3CCCC3=O)cc2)CC1 | 15 | 92* | x | -7 | x | 88*
Cc1cc(N=NC(=O)c2ccccc2O)c2ccccc2c1O | -3 | 74* | -4 | 0 | 2 | 91*
CC(c1ccco1)N(C(=O)Nc1ccc(Cl)cc1)c1ccccn1 (stereo not drawn) | 5 | 85* | -3 | x | 1 | 98*
O=C(CNC(=O)c1cccs1)N=Nc1c(O)[nH]c2ccc([N+](=O)[O-])cc12 | -10 | -1 | x | 24 | x | x
CCOC(=O)c1nnc(-c2cccs2)nc1Oc1ccccc1C(=O)OC | 7 | -2 | 4 | -5 | 0 | x
O=C(COc1ccccc1Br)Nc1ccccc1C(F)(F)F | 11 | 0 | -5 | 1 | 1 | x
COc1ccc(NS(=O)(=O)c2ccc3oc4ccccc4c3c2)cn1 | -9 | 60* | 12 | -8 | 1 | 64*
CCOC(=O)[C@@H]1[C@H]2COc3ccccc3[C@H]2N2C(=O)N(c3ccc(C(F)(F)F)cc3)C(=O)[C@]12C | 17 | 95* | x | -8 | x | 118*
Cc1cccc(C(=O)NCC(=O)NC2CCC(C)CC2)c1 (stereo not drawn) | 3 | 2 | x | x | x | x
Clc1ccc2c(c1)C(N1CCNCC1)Cc1ccccc1S2 (stereo not drawn) | 4 | 83* | 100* | -5 | 0 | -7
